# From ChEMBL document CHEMBL1137500, “Inhibitors of type III secretion in Yersinia: design, synthesis and multivariate QSAR of 2-arylsulfonylamino-benzanilides” (Bioorg Med Chem, 2007)
# Calls of active or inactive are those of the source. No cut-off for these calls is given here.
# Experiments:
# [1] = test system: Yersinia pseudotuberculosis; test: Effect on T3S in Yersinia pseudotuberculosis 3 pIB29 assessed as inhibition of light emission at 50 uM by luciferase reporter gene assay
# Method in brief: (§1)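 Strain YPIII-pIB29 (yopE-luxAB transcriptional fusion, lacking YopH), grown overnight at ambient temperature in BHI with 5 mM EGTA and 20 mM MgCl2 to deplete calcium, then adjusted to OD600 0.15-0.25. Compounds in DMSO (≤1% final) at 100, 50, 20 or 10 µM final, in triplicate. Plates shaken 1 h at ambient temperature, then 2 h at 37 °C. Decanal added within 30 min and luminescence read at once. Result is % inhibition of light versus control.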
# [2] = test system: Yersinia pseudotuberculosis; test: Effect on T3S in Yersinia pseudotuberculosis 3 pIB29 assessed as inhibition of light emission at 100 uM by luciferase reporter gene assay; method in brief: as §1
# [3] = test system: Yersinia pseudotuberculosis; test: Growth inhibition of Yersinia pseudotuberculosis; type: functional, organism-based
# Method in brief: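 Wild-type YPIII-pIB102 diluted to OD600 0.05-0.1 in BHI with 2.5 mM CaCl2. Grown at 37 °C with shaking, with compound at 10, 20, 50 or 100 µM. Absorbance read at 600 nm periodically, or at 595 nm hourly, over six hours and compared with the control growth curve.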
# [4] = test system: Yersinia pseudotuberculosis; test: Effect on T3S in Yersinia pseudotuberculosis 3 pIB29 assessed as inhibition of light emission at 10 uM by luciferase reporter gene assay; method in brief: as §1
# [5] = test system: Yersinia pseudotuberculosis; test: Effect on T3S in Yersinia pseudotuberculosis 3 pIB29 assessed as inhibition of light emission at 20 uM by luciferase reporter gene assay; method in brief: as §1
# [6] = molecular target: Tyrosine-protein phosphatase YopH (Yersinia pseudotuberculosis serotype I (strain IP32953)) (UniProt P08538); test: Inhibition of Yersinia pseudotuberculosis YP3-pIB102 YopH at 100 uM
# Method in brief: (§2)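 Strain YPIII-pIB102 grown overnight at 26 °C in BHI with 25 µg/ml chloramphenicol. Diluted to OD600 0.08 in calcium-depleted BHI (5 mM EGTA, 20 mM MgCl2), with compound at 100, 50, 20 or 10 µM, and shaken 2 h at 37 °C. Culture aliquot added to 25 mM p-nitrophenyl phosphate, 40 mM MES pH 5.0 and 1.6 mM DTT for 15 min at 37 °C. Stopped with NaOH and read at A405. Triplicates; result is % inhibition of secreted YopH activity.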
# [7] = molecular target: Tyrosine-protein phosphatase YopH (Yersinia pseudotuberculosis serotype I (strain IP32953)) (UniProt P08538); test: Inhibition of Yersinia pseudotuberculosis YP3-pIB102 YopH at 10 uM; method in brief: as §2
# [8] = molecular target: Tyrosine-protein phosphatase YopH (Yersinia pseudotuberculosis serotype I (strain IP32953)) (UniProt P08538); test: Inhibition of Yersinia pseudotuberculosis YP3-pIB102 YopH at 20 uM; method in brief: as §2
# [9] = molecular target: Tyrosine-protein phosphatase YopH (Yersinia pseudotuberculosis serotype I (strain IP32953)) (UniProt P08538); test: Inhibition of Yersinia pseudotuberculosis YP3-pIB102 YopH at 50 uM; method in brief: as §2
# Sequence of Tyrosine-protein phosphatase YopH (Yersinia pseudotuberculosis serotype I (strain IP32953)) (P08538 whole entry): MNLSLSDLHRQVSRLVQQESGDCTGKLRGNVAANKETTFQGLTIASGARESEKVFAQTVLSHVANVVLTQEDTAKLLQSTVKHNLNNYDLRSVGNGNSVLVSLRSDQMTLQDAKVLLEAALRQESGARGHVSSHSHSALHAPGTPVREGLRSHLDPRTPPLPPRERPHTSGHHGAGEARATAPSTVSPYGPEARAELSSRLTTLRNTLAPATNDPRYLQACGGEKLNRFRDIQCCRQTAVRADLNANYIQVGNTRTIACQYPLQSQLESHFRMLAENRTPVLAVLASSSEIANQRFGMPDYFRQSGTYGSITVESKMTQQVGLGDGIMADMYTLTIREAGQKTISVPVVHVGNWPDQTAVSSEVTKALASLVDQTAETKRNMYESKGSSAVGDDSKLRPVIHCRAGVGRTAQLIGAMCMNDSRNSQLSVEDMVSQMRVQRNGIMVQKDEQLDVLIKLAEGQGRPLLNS
Structure (SMILES),inhibition [1] [%],inhibition [2] [%],Activity [3],inhibition [4] [%],inhibition [5] [%],inhibition [6] [%],inhibition [7] [%],inhibition [8] [%],inhibition [9] [%]
O=C(Nc1cccc(Cl)c1)c1cc(Cl)ccc1NS(=O)(=O)c1cccc2nsnc12,47,55,inactive,3,13,–,–,–,–
COc1ccc(NC(=O)c2ccc(Cl)cc2NS(=O)(=O)c2ccc(Cl)c(Cl)c2)cc1,72,72,inactive,43,67,34,35,60,35
O=C(Nc1ccc(F)cc1)c1cc(F)c(F)cc1NS(=O)(=O)c1cccc(F)c1,71,75,inactive,22,51,70,27,54,63
O=C(Nc1ccc(Cl)c(Cl)c1)c1cc(Cl)ccc1NS(=O)(=O)c1cccc2nsnc12,69,62,inactive,48,68,63,19,62,66
O=C(Nc1ccc2c(c1)OCO2)c1ccc(Cl)cc1NS(=O)(=O)c1ccc(Cl)c(Cl)c1,74,69,inactive,37,66,59,33,60,64
O=C(Nc1ccc2cccnc2c1)c1cc(Cl)ccc1NS(=O)(=O)c1ccc(Cl)c(Cl)c1,59,52,inactive,18,51,–,–,–,–
O=C(Nc1ccc(F)c(F)c1)c1cc(F)c(F)cc1NS(=O)(=O)c1cccc([N+](=O)[O-])c1,23,49,inactive,-2,2,–,–,–,–
CN(C)c1ccc(NC(=O)c2cc(Cl)ccc2NS(=O)(=O)c2ccccc2)cc1,2,1,inactive,0,1,–,–,–,–
O=C(Nc1ccc(Cl)c(Cl)c1)c1cc(F)c(F)cc1NS(=O)(=O)c1cccc2nsnc12,66,80,inactive,9,39,–,–,–,–
O=C(Nc1ccc2cccnc2c1)c1cc(Cl)ccc1NS(=O)(=O)c1ccccc1,7,10,inactive,0,2,–,–,–,–
O=C(Nc1ccc(F)c(Cl)c1)c1cc(Cl)ccc1NS(=O)(=O)c1ccc(Cl)c(Cl)c1,–,–,inactive,–,–,–,–,–,–
O=C(Nc1ccc(F)cc1)c1ccc(Cl)cc1NS(=O)(=O)c1ccc(Cl)c(Cl)c1,–,–,inactive,–,–,–,–,–,–
CN(C)c1ccc(NC(=O)c2cc(Cl)ccc2NS(=O)(=O)c2cccc([N+](=O)[O-])c2)cc1,8,7,inactive,3,4,–,–,–,–
O=C(Nc1ccc(Cl)c(Cl)c1)c1ccccc1NS(=O)(=O)c1cccc2nsnc12,11,13,inactive,5,10,–,–,–,–
O=C(Nc1ccc(Cl)c(Cl)c1)c1cc(F)c(F)cc1NS(=O)(=O)c1cccc([N+](=O)[O-])c1,79,90,inactive,9,33,81,26,67,74
O=C(Nc1ccc(Cl)cc1)c1ccccc1NS(=O)(=O)c1cccc2nsnc12,12,18,inactive,-1,5,–,–,–,–
O=C(Nc1ccc(F)c(F)c1)c1ccc(Cl)cc1NS(=O)(=O)c1cc(Cl)cc(Cl)c1O,86,87,inactive,15,50,–,–,–,–
COc1ccc(NC(=O)c2ccc(Cl)cc2NS(=O)(=O)c2cccc(F)c2)cc1,32,51,inactive,5,9,–,–,–,–
O=C(Nc1ccc(Cl)c(Cl)c1)c1cc(F)c(F)cc1NS(=O)(=O)c1cc(Cl)cc(Cl)c1O,92,92,inactive,69,85,81,57,82,80
Cc1ccc(S(=O)(=O)Nc2cc(F)c(F)cc2C(=O)Nc2ccc(Cl)c(Cl)c2)cc1,1,2,inactive,57,9,–,–,–,–
O=C(Nc1ccc(Cl)c(Cl)c1)c1ccc(Cl)cc1NS(=O)(=O)c1cccc2nsnc12,71,68,inactive,35,61,–,–,–,–
O=C(Nc1ccc(F)cc1)c1cc(Cl)ccc1NS(=O)(=O)c1cc(Cl)cc(Cl)c1O,79,88,inactive,13,43,–,–,–,–
O=C(Nc1ccccc1)c1cc(Cl)ccc1NS(=O)(=O)c1cccc2nsnc12,9,20,inactive,-2,1,–,–,–,–
O=C(Nc1ccc2c(c1)OCO2)c1ccc(Cl)cc1NS(=O)(=O)c1ccccc1,10,15,inactive,4,7,34,14,19,25
CC(=O)c1ccc(S(=O)(=O)Nc2cc(Cl)ccc2C(=O)Nc2ccc(F)c(Cl)c2)cc1,70,72,inactive,11,33,–,–,–,–
O=C(Nc1ccc(F)c(F)c1)c1ccc(Cl)cc1NS(=O)(=O)c1cccc2nsnc12,50,63,inactive,9,17,–,–,–,–
O=C(Nc1ccc(Cl)c(Cl)c1)c1cc(Cl)ccc1NS(=O)(=O)c1ccccc1,73,70,inactive,58,70,–,–,–,–
